Consider four molecules from ChEMBL document CHEMBL3232803, “Optimization of potency and pharmacokinetic properties of tetrahydroisoquinoline transient receptor potential melastatin 8 (TRPM8) antagonists” (J Med Chem, 2014).

Format in all cases: ADME, organism-based
Data set [1] is described as follows: Oral bioavailability in Sprague-Dawley rat. Conditions: in vivo. The method, boiled down: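 Male Sprague−Dawley rats, n = 3 per group. Iv arm: fed animals, 2 mg/kg in DMSO. Oral arm: fasted animals, 5 or 10 mg/kg by gavage as a suspension in 5% Tween 80/Oraplus. Plasma sampled to 16 h, measured by LC-MS/MS, analysed noncompartmentally.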
Data set [2] can be described thus: Cmax in Sprague-Dawley rat at 5 mg/kg, po by LC-MS/MS analysis. More on the design: dose 5 mg/kg, route oral. Conditions: in vivo. The method, boiled down:
(§1)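 Fasted male Sprague−Dawley rats (n = 3) given oral gavage as a suspension in 5% Tween 80/Oraplus. Blood sampled up to 16 h post dose, plasma prepared by centrifugation and assayed by LC-MS/MS. Total plasma concentration-time data analysed by noncompartmental methods.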

The nature of data set [3]: Volume of distribution at steady state in Sprague-Dawley rat at 2 mg/kg, iv by LC-MS/MS analysis. Details: dose 2 mg/kg, route intravenous. Conditions: in vivo, read-out: Vdss. In outline:
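Fed male Sprague−Dawley rats (n = 3) dosed iv at 2 mg/kg in DMSO. Plasma sampled up to 16 h, quantified by LC-MS/MS. Noncompartmental analysis of total plasma concentration-time data.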

Data set [4] can be described thus: AUC (0 to infinity) in Sprague-Dawley rat at 5 mg/kg, po by LC-MS/MS analysis. Details: time infinity, dose 5 mg/kg, route oral. Conditions: plasma. In outline:
as §1

A short description of data set [5]: Oral bioavailability in Sprague-Dawley rat at 5 mg/kg by LC-MS/MS analysis. Conditions: in vivo. In outline:
as §1

Data set [6] is described as follows: Tmax in Sprague-Dawley rat at 5 mg/kg, po by LC-MS/MS analysis. Details: dose 5 mg/kg, route oral. Conditions: in vivo. In outline:
as §1

A short description of data set [7]: Plasma concentration in unilateral cartoid artery cannulated Sprague-Dawley rat model at 3 mg/kg, po after […]. More on the design: dose 3 mg/kg, route oral.

As usually defined, the bioavailability is dose-corrected exposure relative to a reference, in per cent. A lower bioavailability goes with poor availability. `N#Cc1ccc(NC(=O)N2CCc3cccnc3[C@H]2c2ccc(C(F)(F)F)cc2)cc1` registered a bioavailability in data set [1] of 70%.
What is called Cmax is the peak of the concentration-time curve. By AUC(0-inf) is commonly meant the area under the concentration-time curve extrapolated to infinity. Low readings indicate less exposure, high ones more exposure. As to `C[C@H](NC(=O)N1CCc2cccnc2[C@H]1c1ccc(C(F)(F)F)cc1)C(F)(F)F`, in data set [2], the Cmax was 1580 nM. Also, the Vd in data set [3] worked out at 2.7 L/kg. Besides, the AUC(0-inf) in data set [4] worked out at 12 µM·h.
As to `C[C@H](NC(=O)N1CCc2ccccc2[C@H]1c1ccc(C(F)(F)F)c(F)c1)C(F)(F)F`, the bioavailability in data set [5] stood at 67%. Also, the concentration in data set [2] peaked (Cmax) at 1670 nM. Also, the Vd in data set [3] is 3 L/kg. For the same molecule, the AUC(0-inf) in data set [4] came to 12.1 µM·h.
As usually defined, the Tmax is the time at which the peak concentration occurs. In turn, `C[C@H](NC(=O)N1CCc2cccnc2[C@H]1c1ccc(C(F)(F)F)c(F)c1)C(F)(F)F` gave a bioavailability in data set [5] of 51%. For the same molecule, the peak level in data set [2] (Cmax) was 3860 nM. For the same molecule, the Tmax in data set [6] stood at 5.3 h. The molecule also gave a concentration at […] in data set [7] of 1270 nM. The Vd in data set [3] worked out at 1.7 L/kg. Moreover, in data set [4], the AUC(0-inf) was found to be 71.9 µM·h.
